Results on 16 compounds are retold here after ChEMBL document CHEMBL1154676, “Synthetic mRNA splicing modulator compounds with in vivo antitumor activity” (J Med Chem, 2009).

SMILES strings stand for the structures. Active and inactive are the calls of the source. The calls are words filed in the database; no cut-off is given here.

A short description of series [1]: Cytotoxicity against human JeKo1 cells after 72 hrs by XTT assay. The series is classed as functional, cell-based. As to conditions: JeKo-1, 72 h. The essentials:
(§1)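 Cells grown at 37 °C, 5% CO2; HFF in DMEM with 10% FBS, PrEC in prostate epithelial growth medium. Adherent lines seeded overnight, suspension lines same day; compounds diluted from DMSO stocks into media at various final concentrations, 72 h exposure. XTT reagent added 4 h, absorbance 490 nm (reference 690 nm). Growth as % of vehicle; IC50 from sigmoidal dose-response fit; mean ± SEM, three independent experiments.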
On the technique in general: Formazan colour is commonly taken as a measure of viable cells.

Another series deals with PC-3. The experiment in a line: Cytotoxicity against human PC3 cells after 72 hrs by XTT assay. The following applies: PC-3, 72 h. The series is classed as functional, cell-based. The procedure, abridged:
as §1

For another series, the system named is JVM-2. The experiment in a line: Cytotoxicity against human JVM2 cells after 72 hrs by XTT assay. It counts as functional, cell-based. As to conditions: JVM-2, 72 h. The procedure, abridged:
as §1

The next series deals with WiDr. The experiment in a line: Cytotoxicity against human WiDr cells after 72 hrs by XTT assay. The series is classed as functional, cell-based. The procedure, abridged: as §1
For series [2], the system named is HeLa. The experiment in a line: Anticancer activity in human HeLa cells assessed as aggregation of SC35 and SF3b protein SAP155 at 10 uM after 4 hrs by immunofluorescence analysis. The series is classed as functional, cell-based. The procedure, abridged:
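HeLa cells on glass coverslips exposed 4 h to 10 μM compound in DMSO (DMSO-only control), fixed in cold methanol at −20 °C for 10 min. Stained with anti-SC35 or anti-SAP155 primary (1/100, 1 h, 37 °C), then Alexa Fluor 488 anti-mouse secondary (1/200). Splicing-factor distribution imaged by fluorescence microscopy at 60X.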

The test system of another series is JeKo-1. The experiment in a line: Anticancer activity against human JeKo1 cells transplanted in Es-1/SCID mouse assessed as decrease in tumor volume at 50 to 100 mg/kg, iv measured after 25 days. The series is classed as functional, organism-based.
The test system of series [3] is HeLa. The experiment in a line: Inhibition of spliceosome splicing activity in human HeLa cells assessed as mRNA products at 0.5 to 10 uM by autoradiography. It counts as cell-based.
Series [4] in a line: Chemical stability in phosphate buffer assessed as half life at pH 7.4 at 37 degC. The series is classed as physicochemical.

By IC50 is commonly meant the point on the concentration scale where inhibition reaches its midpoint. Low readings indicate higher potency, high ones lower potency. On to `CC(/C=C/[C@@H]1C[C@]2(CO2)CC(C)(C)O1)=C\C[C@H]1CC[C@@H](NC(=O)/C=C\[C@H](C)OC(=O)N2CCN(C)CC2)CC1`, for which the IC50 in series [1] is greater than 500 nM; with PC-3 it was greater than 2.5 µM; in the series on JVM-2, greater than 500 nM; in the series with WiDr it was greater than 1250 nM.
For `CC(/C=C/[C@@H]1C[C@](O)(CCl)CC(C)(C)O1)=C\C[C@H]1CC[C@@H](NC(=O)/C=C\[C@H](C)OC(=O)N2CCN(C3CCCCCC3)CC2)CC1`, the IC50 in the series with PC-3 is greater than 5 µM; in the series with JVM-2, greater than 10000 nM; in the series with WiDr, greater than 1250 nM.
In turn, `CC(/C=C/[C@@H]1C[C@]2(CO2)CC(C)(C)O1)=C\C[C@H]1OC[C@@H](NC(=O)/C=C\[C@H](C)OC(=O)C(C)C)CO1` yielded an IC50 in series [1] of 150 nM. The outcome in the series with HeLa [2], with JeKo-1 and with HeLa [3] was Active.
Regarding `CC(/C=C/[C@@H]1C[C@]2(CO2)CC(C)(C)O1)=C\C[C@H]1CC[C@@H](NC(=O)/C=C\[C@H](C)OC(=O)C2CCN(C)CC2)CC1`, the figures for the IC50 (in series [1]; in the series on PC-3) were greater than 1000 nM and 10 µM, respectively.
For `CC(=O)O[C@@H](C)/C=C\C(=O)N[C@H]1CC[C@@H](C/C=C(C)/C=C/[C@@H]2C[C@]3(CO3)CC(C)(C)O2)CC1`, in series [1], half-maximal inhibition (IC50) required 100 nM.
Regarding `CC(/C=C/[C@@H]1C[C@]2(CO2)CC(C)(C)O1)=C\C[C@H]1CC[C@@H](NC(=O)/C=C\[C@H](C)OC(=O)C2CCOCC2)CC1`, the results for the IC50 (in series [1]; in the series on PC-3) were 450 nM and 2 µM, respectively.
Take `CC(/C=C/[C@@H]1C[C@]2(CO2)CC(C)(C)O1)=C\C[C@H]1CC[C@@H](NC(=O)/C=C\[C@H](C)OC(=O)c2ccco2)CC1`: the figures for the IC50 (in series [1]; in the series on PC-3; with WiDr) were 140 nM, 3.5 µM and 140 nM, respectively.
In the case of `CC(/C=C/[C@@H]1C[C@]2(CO2)CC(C)(C)O1)=C\C[C@H]1CC[C@@H](NC(=O)/C=C\[C@H](C)OC(=O)c2cccnc2)CC1`, the values for the IC50 (in series [1]; in the series with PC-3; in the series with WiDr) were 170 nM, 8.1 µM and 170 nM, respectively.
For the compound `CC(/C=C/[C@@H]1C[C@]2(CO2)CC(C)(C)O1)=C\C[C@H]1CC[C@@H](NC(=O)/C=C\[C@H](C)OC(=O)c2ccccc2)CC1`, the IC50 was found to be 410 nM in series [1], 4.9 µM with PC-3 and 410 nM in the series with WiDr.
Regarding `CC(/C=C/[C@@H]1C[C@]2(CO2)CC(C)(C)O1)=C\C[C@H]1CC[C@@H](NC(=O)/C=C\[C@H](C)OC(=O)N2CCN(C3CCCCCC3)CC2)CC1`, the concentration for half-maximal inhibition (IC50) was greater than 5 µM in the series with PC-3 and greater than 1000 nM with JVM-2.
With `COc1cccc(N2CCN(C(=O)O[C@@H](C)/C=C\C(=O)N[C@H]3CC[C@@H](C/C=C(C)/C=C/[C@@H]4C[C@]5(CO5)CC(C)(C)O4)CC3)CC2)c1`, the IC50 in series [1] is greater than 500 nM; in the series on PC-3, greater than 2.5 µM; in the series on JVM-2, greater than 500 nM; in the series with WiDr it was greater than 1250 nM.
As for `CC(/C=C/[C@@H]1C[C@]2(CO2)CC(C)(C)O1)=C\C[C@H]1CC[C@@H](NC(=O)/C=C\[C@H](C)OC(=O)N2CCN(CCO)CC2)CC1`, the IC50 is greater than 500 nM in series [1], greater than 2.5 µM with PC-3, greater than 500 nM with JVM-2 and greater than 1250 nM in the series with WiDr.
`CC(/C=C/[C@@H]1C[C@]2(CO2)CC(C)(C)O1)=C\C[C@H]1CC[C@@H](NC(=O)/C=C\[C@H](C)OC(=O)c2cccn2C)CC1`: the IC50 worked out at 390 nM in series [1], 4.3 µM with PC-3 and 390 nM with WiDr.
Usually half-life stands for the time in which the quantity being followed falls by half. Regarding `CC(=O)O[C@@H](C)/C=C\C(=O)N[C@@H]1C[C@H](C)[C@H](C/C=C(C)/C=C/[C@H]2O[C@](C)(O)C[C@@]3(CO3)[C@@H]2O)O[C@@H]1C`, the half-life in series [4] is 240 min.
`CC(/C=C/[C@@H]1C[C@]2(CO2)CC(C)(C)O1)=C\C[C@H]1CC[C@@H](NC(=O)/C=C\[C@H](C)OC(=O)C2CCN(c3ccnc(C(F)(F)F)n3)CC2)CC1`: the results for the IC50 (in series [1]; in the series with PC-3; with WiDr) were greater than 1000 nM, greater than 10 µM and greater than 1000 nM, respectively.
Turning to `CC(/C=C/[C@@H]1C[C@]2(CO2)CC(C)(C)O1)=C\C[C@H]1CC[C@@H](NC(=O)/C=C\[C@H](C)O)CC1`, the IC50 turned out to be 1600 nM in series [1], 10 µM with PC-3, 1500 nM with JVM-2 and 10000 nM with WiDr.
